Laboratory results published in ChEMBL document CHEMBL1629677, “A small-molecule dengue virus entry inhibitor” (Antimicrob Agents Chemother, 2009).
Active and inactive are the calls of the source. The calls are words filed in the database; no cut-off is given here.

Tests used:
[1] = system: Dengue virus; assay: Antiviral activity against 0.0001 MOI Dengue virus NGC infected in Cricetinae BHK21 cells assessed as decrease in viral E protein production […] by plaque reduction assay; format: functional, organism-based; details: BHK-21
[2] = system: Dengue virus; assay: Antiviral activity against Dengue virus NGC infected in human A549 cells assessed as decrease in viral E protein production after 48 hrs by CFI assay; format: functional, organism-based; details: A549, 48 h
Method in brief: (§1)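 A549 or BHK21 cells at 2 x 10^4/well grown overnight, then infected at MOI 0.3 with compound dilutions for 1 h at 37°C. Inoculum replaced by medium with compound for 48 h. Methanol-fixed, probed with anti-E antibody 4G2 and HRP anti-mouse IgG, developed with TMB, absorbance at 450 nm. EC50 by nonlinear regression of mean absorbance vs log concentration.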

[3] = Cytotoxicity against human A549 cells after 48 hrs by celltiter-glo luminescent cell viability assay; format: cell-based
Method in brief: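 A549 cells plated and compound added as in the immunodetection assay, then incubated for 48 h. Viability by CellTiter-Glo luminescence relative to DMSO-treated cells, giving CC50.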

[4] = Antiviral activity against Japanese encephalitis virus Nakayama infected in Cricetinae BHK21 cells assessed as decrease in viral E protein production after 48 hrs by CFI assay; format: functional, cell-based, Japanese encephalitis virus strain Nakayama; details: BHK-21, 48 h; method in brief: as §1
[5] = system: Dengue virus; assay: Antiviral activity against Dengue virus NGC infected in human A549 cells assessed as decrease in viral E protein production during early stage of virus life cucle by CFI assay; format: functional, organism-based; details: TDE = time-dependent effect
Method in brief: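 A549 cells infected at MOI 0.3 for 1 h at 37°C. Compound dilutions were present during infection only, after infection only, or throughout. Alternatively, a fixed concentration was added at 0–120 min after virus. E protein measured by immunodetection at 48 h. Duplicate wells in two experiments, or three independent experiments for the time course.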

[6] = system: dengue virus type 3; assay: Antiviral activity against DENV-3 isolate My99-21531 infected in Cricetinae BHK21 cells assessed as decrease in viral E protein production after 48 hrs by CFI assay; format: functional, organism-based; details: isolate My99-21531, BHK-21, 48 h; method in brief: as §1
[7] = system: Dengue virus; assay: Antiviral activity against 25 MOI Dengue virus NGC infected in human A549 cells assessed as colocalized virus with endocytosed dextran by confocal microscopy; format: functional, organism-based
Method in brief: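 A549 cells on coverslips (1 x 10^5/well) infected at MOI 0.3? no: MOI 25 with 5 µM compound for 7 h. Rhodamine-dextran 20 mg/ml added for 20 min at 37°C, then methanol fixation and anti-E 4G2 staining with FITC secondary. Examined by confocal microscopy.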

[8] = system: West Nile virus; assay: Antiviral activity against West nile virus B956 infected in Cricetinae BHK21 cells assessed as decrease in viral E protein production after 48 hrs by CFI assay; format: functional, organism-based; details: B956, BHK-21, 48 h; method in brief: as §1
[9] = system: Dengue virus; assay: Antiviral activity against Dengue virus NGC infected in human A549 cells assessed as change in endosomal pH at 0.2 microM by Lysosensor green DND189 accumulation assay; format: functional, organism-based
Method in brief: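 A549 cells on coverslips exposed to compound or bafilomycin A1 in Ham's F-12 with 2% FBS for 4 h at 37°C; 0.9% DMSO as control. Stained with 0.5 µM Lysosensor green DND-189 for 2 min at room temperature, washed, and imaged live by fluorescence microscopy.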

[10] = system: Yellow fever virus; assay: Antiviral activity against Yellow fever virus 17D infected in human A549 cells assessed as decrease in viral E protein production after 48 hrs by CFI assay; format: functional, cell-based; details: A549, 48 h; method in brief: as §1
[11] = system: Dengue virus; assay: Antiviral activity against 25 MOI Dengue virus NGC infected in human A549 cells assessed as inhibition of NS3 protein production by CFI assay; format: functional, organism-based
Method in brief: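 A549 cells on coverslips infected at MOI 25 with or without compound for 7 h. Methanol-fixed and stained with anti-E 4G2 and anti-NS3 antibodies plus fluorescent secondaries, DAPI mounting. Immunofluorescence microscopy.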

[12] = system: Dengue virus; assay: Antiviral activity against Dengue virus NGC infected in human A549 cells assessed as viral antigen expression at 0.2 microM; format: functional
[13] = system: dengue virus type 4; assay: Antiviral activity against DENV-4 isolate My01-22713 infected in Cricetinae BHK21 cells assessed as decrease in viral E protein production after 48 hrs by CFI assay; format: functional, organism-based; details: isolate My01-22713, BHK-21, 48 h; method in brief: as §1
[14] = system: dengue virus type 2; assay: Antiviral activity against DENV-2 NGC infected in human A549 cells assessed as decrease in viral E protein production after 48 hrs by CFI assay; format: functional, organism-based; details: A549, 48 h; method in brief: as §1
[15] = system: dengue virus type 1; assay: Antiviral activity against DENV-1 isolate My97-10245 infected in Cricetinae BHK21 cells assessed as decrease in viral E protein production after 48 hrs by CFI assay; format: functional, organism-based; details: isolate My97-10245, BHK-21, 48 h; method in brief: as §1
[16] = system: Dengue virus; assay: Binding affinity to Dengue virus particles by liquid chromatography
Method in brief: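 Dengue virus (6 x 10^7 PFU) incubated with 5 µM compound at room temperature for 30 min, then loaded onto a gel-filtration spin column and centrifuged. Eluate analysed by LC-MS/MS in multiple-reaction-monitoring mode. Compound without virus run as a control.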

[17] = system: dengue virus type 2; assay: Antiviral activity against DENV-2 NGC infected in Cricetinae BHK21 cells assessed as decrease in viral E protein production after 48 hrs by CFI assay; format: functional, organism-based; details: BHK-21, 48 h; method in brief: as §1
[18] = system: Dengue virus; assay: Antiviral activity against Dengue virus NGC infected in human A549 cells assessed as colocalization of virus measured as E protin signal after 2 hrs by confocal microscopy; format: functional, organism-based
Method in brief: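 Virus pre-incubated with biotinylated compound, then passed through a gel-filtration spin column. Eluate used to infect A549 cells on coverslips for 2 h at 37°C. Cells fixed in formaldehyde for 15 min, compound detected with streptavidin-FITC and virus with anti-E antibody. Confocal microscopy.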

| Structure (SMILES) | EC50 [1] [nM] | EC50 [2] [nM] | CC50 at 48 h [3] [nM] | also measured |
| --- | --- | --- | --- | --- |
| CC(C)(N)/C=C/c1cccc(-c2ccc(-c3ccnc(NC4CC(C)(C)NC(C)(C)C4)n3)s2)n1 | 310 | 1690 | > 20000 | – |
| CC1(C)CC(Nc2nccc(-c3ccc(-c4ccc(Cl)cc4)s3)n2)CC(C)(C)N1 | 320 | 270 | > 20000 | – |
| Clc1ccc(-c2ccc(-c3nc(NCc4cccnc4)nc4ccccc34)s2)cc1 | 198 | 70 | > 20000 | EC50 [4]: 1420 nM; Activity [5]: tde; EC50 [6]: 496 nM; Activity [7]: Active; EC50 [8]: 564 nM; Activity [9]: inactive; EC50 [10]: 470 nM; Activity [11]: Active; Activity [12]: >50%; EC50 [13]: 334 nM; EC50 [14]: 119 nM; EC50 [15]: 108 nM; Activity [16]: Active; EC50 [17]: 68 nM |
| CC1(C)CC(Nc2nc(-c3ccc(-c4ccc(Cl)cc4)s3)c3ccccc3n2)CC(C)(C)N1 | 84 | 40 | 18600 | – |
| CC(=O)c1cccc(-c2ccc(-c3ccnc(NC4CC(C)(C)NC(C)(C)C4)n3)s2)c1 | 300 | 900 | > 20000 | – |
| Clc1ccc(-c2ccc(-c3ccnc(N4CCNCC4)n3)s2)cc1 | 41 | 90 | > 20000 | – |
| O=C(CCCC[C@@H]1SC[C@H]2NC(=O)N[C@@H]12)NCCOCCOCCNc1nc(-c2ccc(-c3ccc(Cl)cc3)s2)c2ccccc2n1 | – | 234 | – | Activity [18]: inactive |
